Data set [1] addresses T1, Hexokinase-4 (Homo sapiens, UniProt P35557).
T1 sequence (P35557 whole entry): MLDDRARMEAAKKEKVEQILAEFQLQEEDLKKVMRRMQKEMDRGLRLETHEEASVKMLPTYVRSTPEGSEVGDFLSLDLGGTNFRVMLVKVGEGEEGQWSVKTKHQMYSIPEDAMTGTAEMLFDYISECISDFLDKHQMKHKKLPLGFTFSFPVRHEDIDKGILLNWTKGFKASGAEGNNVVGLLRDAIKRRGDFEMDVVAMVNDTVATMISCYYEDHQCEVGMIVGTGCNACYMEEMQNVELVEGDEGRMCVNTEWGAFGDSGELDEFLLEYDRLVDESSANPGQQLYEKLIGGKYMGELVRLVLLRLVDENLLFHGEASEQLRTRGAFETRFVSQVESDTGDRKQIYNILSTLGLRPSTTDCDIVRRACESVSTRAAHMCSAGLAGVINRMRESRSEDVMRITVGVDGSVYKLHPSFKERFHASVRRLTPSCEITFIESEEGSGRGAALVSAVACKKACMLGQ
In words: Activation of flag-tagged human recombinant liver glucokinase expressed in Escherichia coli by glucose-6-phosphate dehydrogenase coupled continuous spectrophotometric assay in presence of 2.5 mM glucose.

In data set [2] the target is T1, Hexokinase-4. In words: Activation of flag-tagged human recombinant liver glucokinase expressed in Escherichia coli by glucose-6-phosphate dehydrogenase coupled continuous spectrophotometric assay in presence of 10 mM glucose.
The next data set has as its system Mus musculus. Nature of the data set: Glucose lowering effect in normal-fed ICR mouse assessed as decrease in plasma glucose AUC level at 30 mg/kg, po. It is filed as functional, organism-based. On the set-up: dose 30 mg/kg. Put shortly:
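Mice given a single oral dose in 0.5% methylcellulose vehicle. Blood glucose measured just before dosing and at 0.5, 1, 1.5, 2, 3 and 4 h after dosing.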

A short description of data set [3]: AUC (0 to infinity) in Sprague-Dawley rat at 1 mg/kg, iv. It is filed as ADME, organism-based. More on the design: time infinity, dose 1 mg/kg, route intravenous. The settings on record: plasma.
Data set [4] is described as follows: Total clearance in Sprague-Dawley rat at 1 mg/kg, iv. On the set-up: dose 1 mg/kg, route intravenous. Format: ADME, organism-based. The settings on record: in vivo.
Data set [5] is described as follows: Half life in Sprague-Dawley rat at 1 mg/kg, iv. On the set-up: dose 1 mg/kg, route intravenous. The settings on record: in vivo. It is filed as ADME, organism-based.
The nature of data set [6]: Volume of distribution at steady state in Sprague-Dawley rat at 1 mg/kg, iv. The following applies: in vivo, read-out: Vdss. More on the design: dose 1 mg/kg, route intravenous. Format: ADME, organism-based.
Data set [7] is described as follows: AUC (0 to infinity) in Sprague-Dawley rat at 3 mg/kg, po. Format: ADME, organism-based. On the set-up: time infinity, dose 3 mg/kg, route oral. The following applies: plasma.
A short description of data set [8]: Cmax in Sprague-Dawley rat at 3 mg/kg, po. Format: ADME, organism-based. On the set-up: dose 3 mg/kg, route oral. The following applies: in vivo.
Data set [9] is described as follows: Tmax in Sprague-Dawley rat at 3 mg/kg, po. The settings on record: in vivo. Format: ADME, organism-based. More on the design: dose 3 mg/kg, route oral.
A short description of data set [10]: Oral bioavailability in Sprague-Dawley rat at 3 mg/kg. Format: ADME, organism-based. The following applies: in vivo.
For a further data set, the system named is Rattus norvegicus. In words: Glucose lowering effect in overnight-fasted po dosed Wistar rat assessed as decrease in glucose AUC level administered 30 mins before oral glucose challenge by OGTT. It is filed as functional, organism-based. In a few lines:
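Rats dosed orally in 0.5% methylcellulose vehicle, then given an oral glucose challenge (2 g/kg) 30 min later. Plasma glucose measured just before and after the challenge. Glucose AUC used as read-out.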

The values below come from ChEMBL document CHEMBL1153380, “Discovery of potent and orally active 3-alkoxy-5-phenoxy-N-thiazolyl benzamides as novel allosteric glucokinase activators” (Bioorg Med Chem, 2009).

pEC50: −log10 of the molar value. Activity calls are given as the source filed them. The calls are words filed in the database; no cut-off is given here. Bounds are passed on as bounds.

Take `Cc1csc(NC(=O)c2cc(Oc3ccccc3S(C)(=O)=O)ccc2Oc2ccccc2)n1`: the pEC50 at Hexokinase-4 [1] and on Hexokinase-4 [2] was < 4.52 each time.

`Cc1csc(NC(=O)c2cccc(Oc3ccccc3F)c2)n1`: the values for the pEC50 at Hexokinase-4 [1] and on Hexokinase-4 [2] were 5.62 and 6.35, respectively.

Consider `COc1cc(Oc2ccccc2S(C)(=O)=O)cc(C(=O)Nc2nc(C)cs2)c1`, for which the pEC50 at Hexokinase-4 [1] was 4.96; on Hexokinase-4 [2], 5.72.

`Cc1csc(NC(=O)c2cccc(Oc3ccc(S(C)(=O)=O)cc3)c2)n1`: the pEC50 is 4.54 at Hexokinase-4 [1] and 5.47 at Hexokinase-4 [2].

Regarding `Cc1csc(NC(=O)c2cccc(Oc3cccc(F)c3)c2)n1`, the results for the pEC50 at Hexokinase-4 [1] and on Hexokinase-4 [2] were 5.20 and 5.66, respectively.

Consider `COc1ccccc1Oc1cccc(C(=O)Nc2nc(C)cs2)c1`, for which the pEC50 on Hexokinase-4 [1] was 5.66; at Hexokinase-4 [2], 6.31.

On to `Cc1ccc(Oc2cccc(C(=O)Nc3nc(C)cs3)c2)cc1`, for which the results for the pEC50 at Hexokinase-4 [1] and at Hexokinase-4 [2] were 5.23 and 5.19, respectively.

Regarding `CCOc1cc(Oc2ccccc2S(C)(=O)=O)cc(C(=O)Nc2nc(C)cs2)c1`, the figures for the pEC50 on Hexokinase-4 [1] and on Hexokinase-4 [2] were 5.62 and 5.68, respectively.

In the case of `Cc1csc(NC(=O)c2cc(Oc3ccc(S(C)(=O)=O)cc3)cc(OC(C)C)c2)n1`, the result in the data set on Mus musculus was Active. For the same compound, the AUC(0-inf) in [3] amounted to 9.7 µM·h; in [7], 12 µM·h. Further, the clearance in data set [4] was determined as 4.1 mL/min/kg. The compound also showed a half-life in data set [5] of 66 min. Moreover, the Vd in data set [6] was determined as 0.4 L/kg. In addition, in [8], the Cmax turned out to be 2900 nM. Further, the Tmax in data set [9] came out at 1 h. This compound also yielded a bioavailability in data set [10] of 40%. In addition, the Activity entry with Rattus norvegicus is “Dose-dependent effect”. Further, the pEC50 was 6.48 at Hexokinase-4 [1] and 6.89 on Hexokinase-4 [2].

Regarding `Cc1csc(NC(=O)c2cc(Oc3ccccc3S(C)(=O)=O)ccc2OC(C)C)n1`, the pEC50 on Hexokinase-4 [1] and at Hexokinase-4 [2] was < 4.52 in each case.

Turning to `Cc1csc(NC(=O)c2cccc(Oc3cccc(S(C)(=O)=O)c3)c2)n1`, the figures for the pEC50 at Hexokinase-4 [1] and on Hexokinase-4 [2] were 4.74 and 5.96, respectively.

`Cc1csc(NC(=O)c2cc(Oc3ccccc3)cc(Oc3ccccc3S(C)(=O)=O)c2)n1`: the pEC50 is 5.96 on Hexokinase-4 [1] and 6.21 at Hexokinase-4 [2].

In the case of `Cc1csc(NC(=O)c2cccc(Oc3ccccc3C)c2)n1`, the values for the pEC50 at Hexokinase-4 [1] and on Hexokinase-4 [2] were 5.49 and 6.09, respectively.

Consider `Cc1cccc(Oc2cccc(C(=O)Nc3nc(C)cs3)c2)c1`, for which the pEC50 at Hexokinase-4 [1] was 5.09; on Hexokinase-4 [2], 5.64.

For the compound `Cc1csc(NC(=O)c2cccc(Oc3ccccc3)c2)n1`, the values for the pEC50 on Hexokinase-4 [1] and on Hexokinase-4 [2] were 4.72 and 6.10, respectively.

With `Cc1csc(NC(=O)c2cc(Oc3cccc(S(C)(=O)=O)c3)cc(OC(C)C)c2)n1`, the pEC50 at Hexokinase-4 [1] is 5.96; at Hexokinase-4 [2], 7.05.

Turning to `Cc1csc(NC(=O)c2cc(Oc3ccccc3)cc(Oc3ccc(S(C)(=O)=O)cc3)c2)n1`, the pEC50 at Hexokinase-4 [1] was 6.38; on Hexokinase-4 [2], 6.46.

As to `Cc1csc(NC(=O)c2cc(Oc3ccccc3S(C)(=O)=O)cc(OC(C)C)c2)n1`, the results for the pEC50 at Hexokinase-4 [1] and at Hexokinase-4 [2] were 5.68 and 6.36, respectively.

`CCOc1ccccc1Oc1cccc(C(=O)Nc2nc(C)cs2)c1`: the negative logarithm of the EC50 (pEC50) on Hexokinase-4 [1] was 5.27; on Hexokinase-4 [2], 5.72.

For `Cc1csc(NC(=O)c2cc(Oc3ccccc3)cc(Oc3cccc(S(C)(=O)=O)c3)c2)n1`, the results for the pEC50 at Hexokinase-4 [1] and on Hexokinase-4 [2] were 5.96 and 6.03, respectively.

For `Cc1csc(NC(=O)c2cccc(Oc3ccccc3S(C)(=O)=O)c2)n1`, the pEC50 at Hexokinase-4 [1] is 5.26; on Hexokinase-4 [2], 5.96.

For the compound `Cc1csc(NC(=O)c2cccc(Oc3ccc(F)cc3)c2)n1`, the negative-log EC50 (pEC50) at Hexokinase-4 [1] was 4.68; on Hexokinase-4 [2] it was 5.38.

Usually pEC50 stands for the EC50 on a negative log10 scale, so that one unit is a factor of ten. A word on the AUC(0-inf): it is total exposure, with the tail of the curve extrapolated. The low end stands for less exposure, the high end for more exposure. Usually clearance stands for a measure of how efficiently the substance is removed, as volume per time. What is called half-life is how long it takes for the measured level to halve. High values mean slow decline, low ones rapid decline. The term Cmax denotes the peak of the concentration-time curve. As a reminder, the Tmax is the time from dosing to the highest level. For orientation: bioavailability means the share of a dose that reaches the circulation, judged against a reference dose that is usually intravenous. High values mean good availability, low ones poor availability.
